By IC50 is commonly meant the concentration that inhibits the measured activity by half.

The record followed here is ChEMBL document CHEMBL4177657, “Structure-activity relationships of 2-substituted phenyl-N-phenyl-2-oxoacetohydrazonoyl cyanides as novel antagonists of exchange proteins directly activated by cAMP (EPACs)” (Bioorg Med Chem Lett, 2017).

Each structure is given as a SMILES string.

The target in assay [1] is Rap guanine nucleotide exchange factor 4 (Homo sapiens, UniProt Q8WZA2). Kind of assay: Antagonist activity at recombinant full length EPAC2 (unknown origin) assessed as inhibition of cAMP-mediated Rap1b-BODIPY GDP nucleotide exchange activity. The method, boiled down:
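Guanine nucleotide exchange on Rap1b loaded with bGDP, catalysed by EPAC2 in the presence of 20 μM cAMP and run across a compound dose range. Relative GEF activity is expressed as the normalized reaction rate constant.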

In assay [2] the target is T1, Rap guanine nucleotide exchange factor 3 (Homo sapiens, UniProt O95398).
T1 sequence (O95398 whole entry): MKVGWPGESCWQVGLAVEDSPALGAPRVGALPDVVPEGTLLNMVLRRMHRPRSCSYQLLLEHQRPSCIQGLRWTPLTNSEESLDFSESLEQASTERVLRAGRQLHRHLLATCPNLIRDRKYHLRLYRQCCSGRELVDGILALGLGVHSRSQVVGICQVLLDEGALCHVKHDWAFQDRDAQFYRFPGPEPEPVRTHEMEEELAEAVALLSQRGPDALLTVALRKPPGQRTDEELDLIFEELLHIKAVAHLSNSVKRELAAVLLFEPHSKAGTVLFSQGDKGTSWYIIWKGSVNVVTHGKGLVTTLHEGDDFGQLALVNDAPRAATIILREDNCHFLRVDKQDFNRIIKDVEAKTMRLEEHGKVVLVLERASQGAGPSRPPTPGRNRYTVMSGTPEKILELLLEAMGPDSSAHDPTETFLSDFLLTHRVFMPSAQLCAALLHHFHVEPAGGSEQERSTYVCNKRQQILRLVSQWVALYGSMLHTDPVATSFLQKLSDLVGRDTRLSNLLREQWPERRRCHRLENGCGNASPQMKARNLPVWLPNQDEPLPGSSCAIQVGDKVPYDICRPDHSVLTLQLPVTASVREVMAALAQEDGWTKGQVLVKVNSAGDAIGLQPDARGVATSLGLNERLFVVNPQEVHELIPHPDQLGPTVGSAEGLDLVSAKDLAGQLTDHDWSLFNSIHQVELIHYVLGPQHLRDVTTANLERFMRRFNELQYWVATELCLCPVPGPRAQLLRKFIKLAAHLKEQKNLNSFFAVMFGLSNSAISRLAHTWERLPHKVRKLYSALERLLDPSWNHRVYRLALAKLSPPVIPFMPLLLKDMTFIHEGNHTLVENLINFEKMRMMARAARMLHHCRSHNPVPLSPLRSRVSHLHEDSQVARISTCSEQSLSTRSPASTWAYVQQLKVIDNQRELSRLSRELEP
Kind of assay: (§1) Antagonist activity at recombinant full length EPAC1 (unknown origin) assessed as inhibition of cAMP-mediated Rap1b-BODIPY GDP nucleotide exchange activity. An outline of the steps: (§2)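 Guanine nucleotide exchange on Rap1b loaded with BODIPY-GDP (Rap1b-bGDP), catalysed by EPAC1 in the presence of 20 μM cAMP. Inhibitor is tested over a dose range. GEF activity is expressed as a normalized reaction rate constant, and IC50 is taken from the dose-response curves. Values are mean ± SE, n = 3.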

The target in assay [3] is T2, Rap guanine nucleotide exchange factor 3 (Homo sapiens) (UniProt O95398).
T2 sequence (whole entry): T1 sequence (O95398 whole entry)
Described as §1. An outline of the steps: as §2

Regarding `CC(C)(C)c1cc(C(=O)/C(C#N)=N/Nc2cccc(Cl)c2)no1`, the values for the IC50 in assay [1] and in assay [2] were 4.4 to 8.9 µM and 9.1 to 10.8 µM, respectively. Further, the inhibition entry in assay [1] and in assay [3] was “Dose-dependent effect” throughout.
Consider `C[C@@H]1CCc2c(cc(Br)c(F)c2Br)N1C=O`, for which the results for the IC50 in assay [1] and in assay [2] were 17 µM and 5.5 µM, respectively.
